Screens as filed in PubChem BioAssay.
M4 PAM: positive allosteric modulators of human muscarinic M4 receptor. P08173. CHO-K1 hM4/Gqi5, Fluo-8 calcium fluorescence, ACh EC20; 0% = ACh EC20, 100% = maximal ACh. activation, % at 3 µM. 360,000 tested, 0.4% active. AID 624126;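 active means activation above its plate's cutoff, the mean activation of sample wells plus 3 SD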
M5 antag: antagonists of human muscarinic M5 receptor (CHRM5); P08912; CHO-hM5 cells, Fluo-8 calcium fluorescence, ACh EC80; inhibition, % at 3 µM; 360,000 tested, 0.59% active; AID 624040;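 active means inhibition above a per-plate cutoff, the mean of that plate's test compounds plus 3 SD, cut at about 27% in these data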;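 further: 0% = acetylcholine EC80 with DMSO and 100% = DMSO without agonist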
Target sequence (P08912 whole entry, looked up): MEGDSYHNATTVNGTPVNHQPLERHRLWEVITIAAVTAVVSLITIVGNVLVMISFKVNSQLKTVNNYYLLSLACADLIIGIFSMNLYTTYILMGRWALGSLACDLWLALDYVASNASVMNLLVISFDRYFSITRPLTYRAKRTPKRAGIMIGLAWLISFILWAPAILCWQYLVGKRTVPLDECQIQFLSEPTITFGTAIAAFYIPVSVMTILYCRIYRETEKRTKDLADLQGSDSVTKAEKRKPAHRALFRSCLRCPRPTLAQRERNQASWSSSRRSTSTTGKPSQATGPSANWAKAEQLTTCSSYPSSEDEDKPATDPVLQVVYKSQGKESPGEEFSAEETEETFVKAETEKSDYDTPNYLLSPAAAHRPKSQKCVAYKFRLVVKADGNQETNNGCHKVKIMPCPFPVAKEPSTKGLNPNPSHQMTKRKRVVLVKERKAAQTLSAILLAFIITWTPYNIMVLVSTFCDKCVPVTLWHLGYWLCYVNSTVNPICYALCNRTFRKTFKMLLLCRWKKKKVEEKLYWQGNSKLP
M5 PAM: positive allosteric modulators of human muscarinic M5 receptor; P08912; 360,000 tested, 0.3% active; activation, % at 3 µM; CHO-K1 hM5, Fluo-8 calcium, ACh EC20 PAM; 0% = ACh EC20, 100% = ACh EC100; AID 624038;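 active means activation above the run cutoff, the mean activation of all test compounds plus 3 SD, cut at about 18% in these data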
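system = human M5 receptor in CHO-K1 cells | compound = one concentration, 3 µM final (nominal) | schedule = Post-acetylcholine fluorescence recording 140 s | signal = Fluo-8 calcium dye fluorescence, kinetic read | benchmarks = low control EC20 acetylcholine (0%), high control EC100 acetylcholine (100%) | repeats = singlicate, one well per test compound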
CHRM5 agonist: CHRM5 agonism in calcium assay | P08912 | CHO-K1 hM5 cells, Fluo-8 calcium fluorescence; 0% DMSO wells, 100% maximal acetylcholine response | activation, % at 3 µM | 360,000 tested, 0.19% active;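 active means activation above the run's mean over test compounds plus 3 SD, cut at about 23% in these data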;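 further: signal is peak over basal fluorescence ratio across the kinetic read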
M4 ag: CHRM4 agonism in calcium assay. P08173. CHO-K1 hM4/Gqi5, Fluo-8 calcium fluorescence; vehicle 0%, full acetylcholine response 100%. activation, % at 3 µM. 360,000 tested, 0.14% active;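 active means activation above the run mean over all test wells plus 3 SD, cut at about 32% in these data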;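 further: peak over basal fluorescence ratio per well then scaled between controls; 0% = DMSO wells and 100% = acetylcholine at EC100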
CHRM4 antagonist: blocks acetylcholine activation of human M4 receptor | AID 624125 | P08173 | CHO-hM4 cells, ACh EC80, Fluo-8 calcium fluorescence | inhibition, % at 3 µM | 360,000 tested, 0.73% active;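 active means inhibition above its plate's cutoff, the mean inhibition of sample wells plus 3 SD, cut at about 27% in these data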;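 further: 0% = acetylcholine EC80 with DMSO and 100% = DMSO without agonist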
An asterisk follows results filed as active; ! = repeats disagree. An excerpt weighted towards active compounds, which were near 1.8% of everything screened.

SMILES	M4 PAM	M5 antag	M5 PAM	CHRM5 agonist	M4 ag	CHRM4 antagonist
Nc1[nH]c2cc([N+](=O)[O-])ccc2c1-c1ccccn1	-20.2	31.7*	-16.7	26.0*	54.3*	20.8
Oc1ccc(-c2cc(-c3ccc(O)cc3)nc(-c3ccccc3)n2)cc1	33.9*	16.6	-7.4	-1.0	5.7	22.6
CN(C)C(=O)c1cc2c(c(-c3cccc(C4=CCCCC4)c3)n1)[C@@H](CCO)N(S(=O)C(C)(C)C)C2 (stereo partly specified)	-5.6	13.4	-9.4	4.4	5.1	-6.2
CC(C)CN(C(=O)COC(=O)C12CC3CC(CC(Cl)(C3)C1)C2)c1c(N)n(Cc2ccccc2)c(=O)[nH]c1=O	0.2	-5.9	6.2	1.0	-0.5	0.3
COc1ccccc1C(=O)N(CCC1CCCN1C)c1nc2ccccc2s1 (stereo unspecified)	-25.2	27.4*	-18.5	-10.1	19.9	11.0
Cc1ccc(C(=O)OCC(=O)NCCc2ccc(F)cc2)cc1S(=O)(=O)N1CCOCC1	1.7	10.0	-2.7	1.9	4.3	8.1
CC(=O)NC(c1ccccc1)c1cc([N+](=O)[O-])c2cccnc2c1O (stereo unspecified)	5.7	-12.8	22.3*	2.9	0.8	-4.7
Brc1ccc(C2=CC(c3cccs3)n3ncnc3N2)cc1 (stereo unspecified)	-29.1	13.5	-20.9	26.5*	36.5*	4.1
Cc1ccc(-n2c(=S)[nH]c3[nH]ncc3c2=O)cc1	-8.4	-1.9	6.2	0.4	0.6	1.5
CC(C)C[C@H]1CNC(=S)N1CC1CCN(CC2CCC(C(C)(C)C)CC2)CC1 (stereo partly specified)	-16.8	35.3*	-19.7	-3.2	4.4	50.5*
Cc1cc(C)c(Nc2ncnc(N)n2)c(C)c1	-73.5	4.8	4.3	-2.8	-1.6	100.2*
Cc1ccc(NC(=O)COC(=O)Cn2cnc3c2c(=O)n(C)c(=O)n3C)cc1	4.5	1.0	-5.8	3.5	1.6	-15.2
Cn1c(SCC(=O)Nc2ccc(C(N)=O)cc2)nnc1-c1cccs1	2.7	-9.4	0.7	-3.5	2.1	-13.2
CCOC(=O)N1CCN(C(=O)COC(=O)CSc2ccc([N+](=O)[O-])cc2)CC1	-3.4	-1.4	-0.3	3.8	0.2	-1.5
O=Cc1cn(CC(=O)Nc2ccc3c(c2)OCO3)c2ccccc12	-20.3	27.3*	-20.0	6.6	22.2	21.9
NC(=O)c1ccccc1NC(=O)COC(=O)C1(c2ccccc2)CC1	8.6	2.0	0.1	8.6	7.6	-11.4
Cc1nc2c(C(F)(F)F)cccc2c2c1CCS2	3.8	-4.5	19.0*	3.9	0.1	-4.9
O=C1NC[C@@H](Cc2cccc3ccccc23)N(CC2CCCCC2)C1=O	6.6	-17.4	22.4*	1.7	0.6	-0.8
CCN(CC)C(=S)Nc1ccc(Cl)c(Cl)c1	13.2	5.3	0.5	-6.0	4.1	-13.9
O=C(NCCN1CCOCC1)C1CCCN(S(=O)(=O)c2ccc(F)cc2)C1 (stereo unspecified)	-0.8	13.7	-3.0	-4.0	1.4	-2.6
NS(=O)(=O)c1ccc(NC(=O)C2Cc3ccccc3C(=O)O2)cc1 (stereo unspecified)	25.7*	-6.5	7.3	0.4	2.0	-9.2
Cn1c(N)c(C(=O)/C=C/c2ccccc2)c(=O)[nH]c1=O	-0.1	46.8*	-18.8	-7.5	0.3	-4.4
O=C1NC[C@H](c2ccccc2)N(CCc2cccc3ccccc23)C1=O	7.2	3.8	3.8	-2.1	0.5	-10.2
Nc1nonc1C(=O)NCCNCc1ccccc1OCc1ccccc1F	-9.8	1.6	-1.5	2.5	10.8	5.1
Nc1cc(=O)[nH]c(SCCOc2ccccc2)n1	-10.0	27.0*	-16.1	-1.2	18.0	1.6
Cc1ccccc1C(=O)Nc1ccccc1C(=O)N/N=C\c1ccco1	31.0*	-7.9	-2.6	-0.1	1.6	-17.0
COc1cc(/C=N/NC(=O)C(=O)NCc2ccco2)cc(Br)c1O	8.8	-4.1	11.1	2.3	-1.8	-7.5
